TNF death inh: inhibitors of TNF-alpha triggered necroptosis, primary screen, cell-based, Jurkat FADD-/-, single concentration. activation (protection from cell death), % at 10 µM. 220,000 tested, 0.068% active. Jurkat FADD-/- TNF necroptosis rescue, ATP luminescence, 24 h; 0 = TNF only, 100 = no-TNF cells. AID 463075, 2010;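 active = activation, meaning protection from cell death, of at least 50% relative to plate controls; inactive = activation below 50%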;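 note: necroptosis triggered by 40 ng/mL TNF-alpha added together with compound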
m-calpain inh: inhibitors of pig calpain II, primary screen, biochemical, fluorogenic peptide substrate, 1536-well; inhibition, % at 16 µM; 220,000 tested, 0.37% active; AID 1236, 2008; purified calpain II, 30 min;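 active = inhibition above about 50%, limit read from the data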
zVAD death inh: inhibitors of zVAD-triggered necroptosis, primary screen, L929 cells; L929 zVAD necroptosis rescue, ATP luminescence, 24 h; with zVAD 60 µM; viability rescue, % at 10 µM; 220,000 tested, 0.38% active; AID 1377, 2008;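 active = activation, scaled between plate controls, above about 75%, limit read from the data; inactive = activation under that limit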;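 note: 0% = zVAD with DMSO and 100% = DMSO alone without zVAD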
Wee1 stabilizer: Wee1 degradation inhibitors, primary screen, cell-based, HeLa, Wee1K328M-luciferase, luminescence; Wee1-like protein kinase (Homo sapiens), P30291; HeLa Luc-Wee1K328M stability; 100% = proteasome inhibitor MG132 effect; reporter increase, % at 5 µM; 220,000 tested, 1.2% active; AID 1321, 2008;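 active = activation above the mean of all tested compounds plus 3 SD, set per screening run, cut at about 8.8% in these data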;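 note: cells exposed to compound for 20 h before luminescence read; 0% = DMSO alone and 100% = MG132 at 30 µM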
Pf gametocyte: late stage P. falciparum gametocyte viability inhibitors, primary screen, ATP luminescence, HTS; P. falciparum stage V gametocytes, 24 h; inhibition, % at 10.9 µM; 150,000 tested, 0.065% active;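 active = inhibition above the mean plus 3 SD of compounds within the control limits, set per campaign, cut at about 38% in these data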;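 note: 0% = DMSO wells and 100% = medium only without gametocytes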
RBBP9 inh: human RBBP9 inhibitors, primary screen, biochemical, fluorescence polarization, FP-Rh probe, HTS; recombinant RBBP9; 220,000 tested, 0.2% active; inhibition, % at 7.94 µM;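 active = inhibition above the campaign mean of all tested compounds plus 3 SD, cut at about 14% in these data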;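 note: plate controls were DMSO wells with RBBP9 for no effect and wells lacking RBBP9 protein for full effect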
Target sequence (O75884 whole entry, looked up): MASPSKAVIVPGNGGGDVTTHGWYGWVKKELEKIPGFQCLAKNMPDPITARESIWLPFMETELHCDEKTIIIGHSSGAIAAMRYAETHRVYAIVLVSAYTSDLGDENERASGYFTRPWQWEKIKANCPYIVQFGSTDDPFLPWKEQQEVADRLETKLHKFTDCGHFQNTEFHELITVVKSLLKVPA
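Test system: recombinant human RBBP9. Quantity: 2.5 µM RBBP9 dispensing solution, before mixing. Detection: FP readout at 525/598 nm. Reagent: Serine-hydrolase probe FP-Rh, 375 nM pre-mixing. Measure: % inhibition. Control set: DMSO-treated enzyme wells and wells lacking RBBP9. Buffer or medium: Tris-NaCl-Pluronic buffer, pH 8.0. Times: preincubation 30 min plus labeling 45 min at 25 °C.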
Active calls of the source: *. Shown are actives, neighbours in structure and some others; about 2.1% of the full set was active somewhere.

Screening Cn1c(=O)[nH]c(=O)c2c1nc(N1CCCCCC1)n2CCSc1nc2ccccc2[nH]1 returned TNF death inh -1, m-calpain inh 1, zVAD death inh 0, Wee1 stabilizer 11* and RBBP9 inh -3.
CCOc1ccc(/C=N/OCC(=O)Nc2ccc3c(c2)OCO3)cc1 was read as TNF death inh 1, m-calpain inh 27, zVAD death inh 1, Wee1 stabilizer 2, Pf gametocyte -2 and RBBP9 inh -6.
CCOc1ccc(CC(=O)OCn2nnc3ccccc3c2=O)cc1 was read as TNF death inh 2, m-calpain inh 66*, zVAD death inh 0, Wee1 stabilizer -2, Pf gametocyte 14 and RBBP9 inh -7.
CCCCCOc1ccc(C(O)C(CN2CCOCC2)c2ccccc2)cc1 (stereo not drawn) was read as Pf gametocyte -7.
Screening COc1ccc(-c2cc(C(F)(F)F)n3nc(C(=O)N4CCCCC4)cc3n2)cc1 returned TNF death inh -6, m-calpain inh inactive, zVAD death inh 0, Wee1 stabilizer -1 and RBBP9 inh -7.
For COc1ccc(/C=C/C(=O)c2ccoc2)cc1 the results were TNF death inh 4, m-calpain inh -6, zVAD death inh 0, Wee1 stabilizer 13* and RBBP9 inh -9.
O=C(CSc1ccc2nnc(-c3ccccn3)n2n1)Nc1nccs1 was read as TNF death inh -1, m-calpain inh -2, zVAD death inh -1, Wee1 stabilizer 0 and RBBP9 inh -5.
For COc1ccccc1N1CCN(C(=O)CN(C2CCCCC2)S(C)(=O)=O)CC1 the results were TNF death inh 1, m-calpain inh -9, zVAD death inh 1, Wee1 stabilizer 2, Pf gametocyte 0 and RBBP9 inh -4.
Screening C=CCn1c(SC(C)C#N)nc2sc(CC)cc2c1=O (stereo not drawn) returned TNF death inh 0, m-calpain inh -2, zVAD death inh 27, Wee1 stabilizer 11*, Pf gametocyte 31 and RBBP9 inh -5.
Screening Cn1ncc([N+](=O)[O-])c1C(=O)n1nnc2ccccc21 returned TNF death inh -1, m-calpain inh 0, zVAD death inh 1, Wee1 stabilizer 27* and RBBP9 inh -4.
`Cc1ccsc1/C=N\NC(=O)c1n[nH]c2c1CCC2` gave TNF death inh -9, m-calpain inh -1, zVAD death inh 1, Wee1 stabilizer 4, Pf gametocyte 0 and RBBP9 inh -3.
`O=C1c2ccccc2C(=O)c2c1cccc2N1CCCC1` gave TNF death inh -1, m-calpain inh 51*, zVAD death inh 0, Wee1 stabilizer -1, Pf gametocyte 14 and RBBP9 inh 3.
Screening Cc1ccc(S(=O)(=O)c2c(C(=O)c3ccccc3)cnc3cc4c(cc23)OCCO4)cc1 returned TNF death inh -1, m-calpain inh -87, zVAD death inh 0, Wee1 stabilizer 2, Pf gametocyte -15 and RBBP9 inh -7.
Screening COCCNC(=O)c1ccc2ccccc2n1 returned TNF death inh -4, m-calpain inh 34, zVAD death inh 0, Wee1 stabilizer 6, Pf gametocyte -7 and RBBP9 inh -7.
For O=C(Nc1ccc(Cl)cc1Cl)c1ccc(Br)o1 the results were Pf gametocyte 1.
For O=C(CSc1cccc[n+]1[O-])c1cc(Cl)ccc1Cl the results were TNF death inh -10, m-calpain inh 70*, zVAD death inh 35, Wee1 stabilizer 1, Pf gametocyte 13 and RBBP9 inh -5.
CC[C@@H](C)[C@H](CN[C@H](CNC)[C@@H](C)O)NCCc1ccc(OC)cc1 was read as Pf gametocyte 5.
Screening CC(C)=CC(=O)Nc1nnc(C(C)C)s1 returned TNF death inh 0, m-calpain inh -17, zVAD death inh 0, Wee1 stabilizer 2 and RBBP9 inh -1.
For O=c1c(-c2nc3ccccc3s2)cccn1Cc1ccccc1 the results were TNF death inh 0, m-calpain inh inactive, zVAD death inh 0, Wee1 stabilizer 9.0*, Pf gametocyte -12 and RBBP9 inh -2.
For COC(=O)c1ccc(NC(=S)NNC(=O)CC(C)C)cc1 the results were TNF death inh 2, m-calpain inh -6, zVAD death inh 0, Wee1 stabilizer 10*, Pf gametocyte -14 and RBBP9 inh -6.
Screening CCCN(CCC)C(=O)CC(c1ccccc1)c1cc(Br)ccc1O (stereo not drawn) returned TNF death inh 2, m-calpain inh 74*, zVAD death inh 0, Wee1 stabilizer -2, Pf gametocyte -3 and RBBP9 inh -2.
For CCCc1cc(=O)[nH]c(SCC(=O)N2CCN(S(=O)(=O)c3ccc4ccccc4c3)CC2)n1 the results were TNF death inh 1, m-calpain inh 12, zVAD death inh 1, Wee1 stabilizer 1, Pf gametocyte 64* and RBBP9 inh 7.
Nc1nc(CN2CCCCCC2)nc(Nc2ccccc2)n1 was read as TNF death inh 1, m-calpain inh -2, zVAD death inh 0, Wee1 stabilizer -1, Pf gametocyte -26 and RBBP9 inh 2.
For CCOC(=O)c1ccc(NS(=O)(=O)c2cnc[nH]2)cc1 the results were TNF death inh 2, m-calpain inh 2, zVAD death inh 2, Wee1 stabilizer 11* and RBBP9 inh -6.
`O=C(N/N=C/c1c(Cl)cccc1Cl)c1n[nH]c2c1CCCC2` gave TNF death inh 0, m-calpain inh 23, zVAD death inh 5, Wee1 stabilizer 10.0*, Pf gametocyte -7 and RBBP9 inh 0.
O=C(NN=C1CCCC1)c1n[nH]c2c1CCC2 was read as TNF death inh 1, m-calpain inh -24, zVAD death inh 1, Wee1 stabilizer 11*, Pf gametocyte -8 and RBBP9 inh -1.
COc1ccc(N(C(=O)Cn2nnc(-c3ccccc3F)n2)C(C(=O)NCC2CCCO2)c2ccc(Cl)cc2)cc1 (stereo not drawn) was read as TNF death inh 2, m-calpain inh 67*, zVAD death inh 1, Wee1 stabilizer 2, Pf gametocyte -29 and RBBP9 inh -3.
For N/C(=N\OC(=O)c1cccs1)c1ccc(Cl)cc1 the results were TNF death inh -1, m-calpain inh 13, zVAD death inh 0, Wee1 stabilizer 8, Pf gametocyte -6 and RBBP9 inh -8.

Source: PubChem BioAssay
